One assay deals with Neuromedin-U receptor 2 (Homo sapiens, UniProt Q9GZQ4). The experiment in a line: Agonist activity at human NMU2R transfected in HEK293 cells after 7 hrs by luciferase reporter gene assay. The format is cell-based. The procedure, abridged: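 HEK-293 cells were stably co-transfected with a reporter gene construct and human NMU2R cDNA in pcDNA3.1(+), maintained under G418 selection at 37 °C in 5% CO2, then seeded and incubated overnight. Compounds were added at various concentrations for 7 h at 37 °C, followed by Bright-Glo luciferase read-out. Forskolin and NMU served as positive controls. EC50 was fitted by four-parameter logistic regression; means ± SEM of three independent experiments.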
On the technique in general: A reporter such as luciferase makes a cellular process visible.

In assay [1] the target is Adrenocorticotropic hormone receptor (Homo sapiens) (UniProt Q01718). In words: Agonist activity at human MC2 receptor at 100 uM to 5 mM.
The target in assay [2] is Melanocortin receptor 3 (Homo sapiens) (UniProt P41968). The experiment in a line: Agonist activity at human MC3 receptor at 100 uM to 5 mM.
Assay [3] deals with Melanocyte-stimulating hormone receptor (Mus musculus) (UniProt Q01727). In words: Agonist activity at mouse MC1 receptor at 100 uM to 5 mM.
Assay [4] addresses Adrenocorticotropic hormone receptor (Mus musculus) (UniProt Q64326). The experiment in a line: Agonist activity at mouse MC2 receptor at 100 uM to 5 mM.
In assay [5] the target is Melanocortin receptor 3 (Mus musculus) (UniProt P33033). In words: Agonist activity at mouse MC3 receptor at 100 uM to 5 mM.
Assay [6] concerns the target Melanocortin receptor 5 (Mus musculus) (UniProt P41149). In words: Agonist activity at mouse MC5 receptor at 100 uM to 5 mM.
Assay [7] concerns the target Melanin-concentrating hormone receptor 1 (Homo sapiens) (UniProt Q99705). In words: Agonist activity at human MCH1 receptor at 100 uM to 5 mM.
Assay [8] has as its target D(1A) dopamine receptor (Homo sapiens) (UniProt P21728). In words: Agonist activity at human D1 receptor at 100 uM to 5 mM.
The target of assay [9] is T1, Adenosine receptor A1 (Homo sapiens) (UniProt P30542).
T1 sequence (whole entry): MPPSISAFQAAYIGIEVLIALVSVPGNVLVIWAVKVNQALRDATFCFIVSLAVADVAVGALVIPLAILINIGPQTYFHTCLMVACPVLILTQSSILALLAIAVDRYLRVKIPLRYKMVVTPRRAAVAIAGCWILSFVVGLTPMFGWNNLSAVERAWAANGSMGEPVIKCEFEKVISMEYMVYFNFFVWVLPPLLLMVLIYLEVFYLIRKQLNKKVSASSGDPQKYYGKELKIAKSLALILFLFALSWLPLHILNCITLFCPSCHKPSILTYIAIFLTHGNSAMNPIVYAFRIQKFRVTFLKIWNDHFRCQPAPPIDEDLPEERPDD
In words: Agonist activity at human A1 receptor at 100 uM to 5 mM.

The target in assay [10] is T2, Parathyroid hormone/parathyroid hormone-related peptide receptor (Homo sapiens) (UniProt Q03431).
T2 sequence (whole entry): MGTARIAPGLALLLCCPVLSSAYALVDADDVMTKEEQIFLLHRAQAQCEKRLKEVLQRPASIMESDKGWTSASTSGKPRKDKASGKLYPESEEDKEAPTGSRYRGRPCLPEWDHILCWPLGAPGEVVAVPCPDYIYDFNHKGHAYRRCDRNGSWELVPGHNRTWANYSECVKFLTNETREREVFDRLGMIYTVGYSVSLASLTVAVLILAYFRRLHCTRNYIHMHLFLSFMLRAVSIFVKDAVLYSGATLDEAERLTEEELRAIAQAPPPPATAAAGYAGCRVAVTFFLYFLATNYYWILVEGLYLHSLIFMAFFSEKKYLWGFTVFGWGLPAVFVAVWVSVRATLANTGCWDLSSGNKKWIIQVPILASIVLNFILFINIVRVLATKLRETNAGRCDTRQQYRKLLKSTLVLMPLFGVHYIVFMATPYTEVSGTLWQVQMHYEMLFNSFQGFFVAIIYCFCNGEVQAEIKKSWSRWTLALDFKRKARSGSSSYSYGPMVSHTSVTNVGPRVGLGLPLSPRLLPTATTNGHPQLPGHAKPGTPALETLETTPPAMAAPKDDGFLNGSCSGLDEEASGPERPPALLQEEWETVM
In words: Agonist activity at human PTH receptor at 100 uM to 5 mM.

In assay [11] the target is T3, C5a anaphylatoxin chemotactic receptor 1 (Homo sapiens) (UniProt P21730).
T3 sequence (whole entry): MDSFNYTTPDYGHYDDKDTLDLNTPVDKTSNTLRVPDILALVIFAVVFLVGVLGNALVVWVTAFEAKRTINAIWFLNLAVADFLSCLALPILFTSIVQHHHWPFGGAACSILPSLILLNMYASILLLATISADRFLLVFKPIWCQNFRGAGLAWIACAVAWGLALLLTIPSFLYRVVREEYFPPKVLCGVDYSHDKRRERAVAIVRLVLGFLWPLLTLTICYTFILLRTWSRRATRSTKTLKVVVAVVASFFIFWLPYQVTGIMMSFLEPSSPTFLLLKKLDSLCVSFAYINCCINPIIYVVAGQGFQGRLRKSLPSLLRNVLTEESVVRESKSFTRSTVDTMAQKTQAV
In words: Agonist activity at human C5a receptor at 100 uM to 5 mM.

The target of assay [12] is T4, Neuropeptide Y receptor type 5 (Homo sapiens) (UniProt Q15761).
T4 sequence (whole entry): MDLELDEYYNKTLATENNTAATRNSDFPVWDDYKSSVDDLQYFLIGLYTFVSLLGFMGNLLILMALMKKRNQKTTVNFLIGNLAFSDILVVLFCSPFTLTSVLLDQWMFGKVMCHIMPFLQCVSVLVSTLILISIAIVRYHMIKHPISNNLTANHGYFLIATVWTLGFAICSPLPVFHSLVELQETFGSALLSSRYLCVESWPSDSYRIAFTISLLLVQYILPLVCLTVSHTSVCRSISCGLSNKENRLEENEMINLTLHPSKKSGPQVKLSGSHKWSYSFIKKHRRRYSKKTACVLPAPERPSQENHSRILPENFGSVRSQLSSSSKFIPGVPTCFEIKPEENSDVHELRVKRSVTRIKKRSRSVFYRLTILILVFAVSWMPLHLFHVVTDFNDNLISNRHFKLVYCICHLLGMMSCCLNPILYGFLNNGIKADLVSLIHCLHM
In words: Agonist activity at human NPY5 receptor at 100 uM to 5 mM.

Activity calls are given as the source filed them. No cut-off for these calls is given here.

Melanocortin receptor 3 (Homo sapiens), sequence (P41968 whole entry): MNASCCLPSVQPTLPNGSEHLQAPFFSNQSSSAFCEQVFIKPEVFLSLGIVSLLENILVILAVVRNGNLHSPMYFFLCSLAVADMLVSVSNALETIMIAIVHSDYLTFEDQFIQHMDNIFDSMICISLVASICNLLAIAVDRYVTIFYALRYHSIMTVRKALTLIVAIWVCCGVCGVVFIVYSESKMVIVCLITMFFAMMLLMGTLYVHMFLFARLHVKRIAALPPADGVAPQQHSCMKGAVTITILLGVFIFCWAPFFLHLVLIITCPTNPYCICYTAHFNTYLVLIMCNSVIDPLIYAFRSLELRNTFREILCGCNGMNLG
Adrenocorticotropic hormone receptor (Homo sapiens), sequence (Q01718 whole entry): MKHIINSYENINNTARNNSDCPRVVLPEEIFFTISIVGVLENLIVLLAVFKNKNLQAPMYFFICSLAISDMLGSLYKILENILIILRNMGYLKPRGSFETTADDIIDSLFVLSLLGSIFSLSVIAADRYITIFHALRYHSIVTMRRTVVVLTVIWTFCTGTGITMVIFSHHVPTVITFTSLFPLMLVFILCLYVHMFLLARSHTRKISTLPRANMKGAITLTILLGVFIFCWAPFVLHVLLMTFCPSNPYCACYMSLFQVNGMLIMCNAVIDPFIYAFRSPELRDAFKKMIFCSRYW
Adrenocorticotropic hormone receptor (Mus musculus), sequence (Q64326 whole entry): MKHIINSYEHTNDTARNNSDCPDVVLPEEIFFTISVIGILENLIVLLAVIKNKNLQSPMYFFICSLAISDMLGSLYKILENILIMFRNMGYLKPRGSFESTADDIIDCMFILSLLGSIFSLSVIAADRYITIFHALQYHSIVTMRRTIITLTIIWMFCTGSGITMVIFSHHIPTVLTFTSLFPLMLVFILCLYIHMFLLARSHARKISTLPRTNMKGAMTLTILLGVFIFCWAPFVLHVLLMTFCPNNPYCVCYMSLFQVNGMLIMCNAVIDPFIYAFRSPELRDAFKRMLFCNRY
Melanin-concentrating hormone receptor 1 (Homo sapiens), sequence (Q99705 whole entry): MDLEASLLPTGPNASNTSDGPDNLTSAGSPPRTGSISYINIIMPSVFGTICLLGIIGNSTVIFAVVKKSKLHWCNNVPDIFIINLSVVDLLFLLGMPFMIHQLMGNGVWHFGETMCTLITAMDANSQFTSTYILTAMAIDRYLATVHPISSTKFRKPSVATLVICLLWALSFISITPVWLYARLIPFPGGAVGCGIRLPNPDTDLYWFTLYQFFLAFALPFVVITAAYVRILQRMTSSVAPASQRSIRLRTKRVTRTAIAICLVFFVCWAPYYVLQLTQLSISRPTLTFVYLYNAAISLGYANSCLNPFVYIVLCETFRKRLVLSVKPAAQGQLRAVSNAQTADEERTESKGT
Melanocortin receptor 3 (Mus musculus), sequence (P33033 whole entry): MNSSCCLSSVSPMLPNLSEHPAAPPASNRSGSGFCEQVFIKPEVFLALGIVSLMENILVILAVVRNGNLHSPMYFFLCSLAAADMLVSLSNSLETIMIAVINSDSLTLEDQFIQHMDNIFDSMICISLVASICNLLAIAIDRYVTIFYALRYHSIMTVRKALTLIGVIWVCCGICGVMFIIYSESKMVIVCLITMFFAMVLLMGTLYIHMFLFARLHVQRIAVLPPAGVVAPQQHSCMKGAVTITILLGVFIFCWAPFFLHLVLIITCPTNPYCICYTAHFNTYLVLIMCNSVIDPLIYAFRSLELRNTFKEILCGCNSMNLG
D(1A) dopamine receptor (Homo sapiens), sequence (P21728 whole entry): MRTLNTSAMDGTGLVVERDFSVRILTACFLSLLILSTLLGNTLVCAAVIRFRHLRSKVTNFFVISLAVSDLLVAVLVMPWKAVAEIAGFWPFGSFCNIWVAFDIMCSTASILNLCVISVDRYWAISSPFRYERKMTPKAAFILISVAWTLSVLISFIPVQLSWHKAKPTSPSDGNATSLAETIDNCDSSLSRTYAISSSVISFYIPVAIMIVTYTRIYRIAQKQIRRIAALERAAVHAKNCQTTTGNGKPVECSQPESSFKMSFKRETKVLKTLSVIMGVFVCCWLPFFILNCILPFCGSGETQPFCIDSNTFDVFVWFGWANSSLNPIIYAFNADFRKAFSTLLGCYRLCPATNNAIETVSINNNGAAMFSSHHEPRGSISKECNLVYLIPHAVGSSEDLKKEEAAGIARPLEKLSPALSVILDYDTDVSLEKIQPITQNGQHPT
Neuromedin-U receptor 2, sequence (Q9GZQ4 whole entry): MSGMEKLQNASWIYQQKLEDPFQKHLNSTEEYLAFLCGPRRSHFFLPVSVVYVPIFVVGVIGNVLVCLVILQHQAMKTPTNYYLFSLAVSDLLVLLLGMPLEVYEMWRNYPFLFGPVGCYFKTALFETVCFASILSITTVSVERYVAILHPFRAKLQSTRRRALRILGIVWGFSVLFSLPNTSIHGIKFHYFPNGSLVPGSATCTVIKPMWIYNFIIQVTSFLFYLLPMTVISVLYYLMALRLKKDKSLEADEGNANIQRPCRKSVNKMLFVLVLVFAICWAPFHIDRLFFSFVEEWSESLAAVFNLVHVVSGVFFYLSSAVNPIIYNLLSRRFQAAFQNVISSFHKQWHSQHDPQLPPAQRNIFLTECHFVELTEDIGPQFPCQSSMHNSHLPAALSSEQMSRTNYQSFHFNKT
Melanocortin receptor 5 (Mus musculus), sequence (P41149 whole entry): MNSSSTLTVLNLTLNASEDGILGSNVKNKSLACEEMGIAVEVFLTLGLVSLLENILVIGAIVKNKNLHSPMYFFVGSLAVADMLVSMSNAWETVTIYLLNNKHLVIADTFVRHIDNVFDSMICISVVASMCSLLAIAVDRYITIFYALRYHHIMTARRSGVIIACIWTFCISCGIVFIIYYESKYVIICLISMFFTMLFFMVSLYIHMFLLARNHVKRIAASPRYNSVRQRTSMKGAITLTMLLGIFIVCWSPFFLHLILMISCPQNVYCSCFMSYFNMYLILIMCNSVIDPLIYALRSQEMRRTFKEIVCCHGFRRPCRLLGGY
Melanocyte-stimulating hormone receptor (Mus musculus), sequence (Q01727 whole entry, looked up): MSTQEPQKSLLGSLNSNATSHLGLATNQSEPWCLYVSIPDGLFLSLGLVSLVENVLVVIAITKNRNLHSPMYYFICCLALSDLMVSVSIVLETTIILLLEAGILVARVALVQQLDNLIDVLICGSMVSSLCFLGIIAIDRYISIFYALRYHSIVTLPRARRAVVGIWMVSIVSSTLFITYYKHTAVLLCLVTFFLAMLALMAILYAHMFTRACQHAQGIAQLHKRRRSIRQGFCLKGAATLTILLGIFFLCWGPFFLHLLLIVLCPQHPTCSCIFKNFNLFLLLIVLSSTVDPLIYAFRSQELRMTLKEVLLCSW

In the case of `CN(C)c1ccc(C2C=Cc3ccccc3O2)cc1` (racemic), the EC50 – broadly, the concentration that produces a half-maximal response – at Neuromedin-U receptor 2 (hek293) is given as “Not Active”. In addition, the outcome in [1], in assay [2], in assay [3], in assay [4], in assay [5] and in assay [6] was inactive. Also, the result in assay [7], in assay [8], in assay [9], in assay [10], in [11] and in assay [12] was inactive.

In the case of `O=c1c(O)c(-c2cc(Br)ccc2F)oc2ccccc12`, on Neuromedin-U receptor 2 (read-out: EC50), the EC50 was determined as 14 µM. For the same compound, the result in [1], in [2], in assay [3], in [4], in assay [5] and in assay [6] was inactive. Besides, the result in assay [7], in assay [8], in [9], in [10], in assay [11] and in [12] was inactive.

Consider `COc1cc(-c2oc3ccccc3c(=O)c2O)ccc1O`, for which the EC50 result on Neuromedin-U receptor 2 (hek293) is listed as “Not Active”. Moreover, the outcome in [1], in [2], in assay [3], in assay [4], in [5] and in [6] was inactive. Besides, the outcome in assay [7], in assay [8], in [9], in assay [10], in [11] and in assay [12] was inactive.

With `COc1ccc(-c2oc3ccccc3c(=O)c2O)cc1O`, on Neuromedin-U receptor 2 (hek293), the EC50 entry was “Not Active”. Besides, the outcome in [1], in assay [2], in [3], in assay [4], in assay [5] and in assay [6] was inactive. Besides, the result in assay [7], in [8], in assay [9], in [10], in assay [11] and in assay [12] was inactive.

Regarding `O=c1cc(-c2ccc(Cl)cc2Cl)oc2ccccc12`, at Neuromedin-U receptor 2 (hek293), the concentration for a half-maximal effect (EC50) entry is “Not Active”. Also, the result in [1], in [2], in assay [3], in assay [4], in [5] and in [6] was inactive. The result in [7], in assay [8], in assay [9], in assay [10], in assay [11] and in assay [12] was inactive.

As to `COc1c(-c2cc(Br)ccc2F)oc2ccccc2c1=O`, on Neuromedin-U receptor 2 (hek293), the EC50 result is reported as “Not Active”. The outcome in [1], in assay [2], in [3], in assay [4], in [5] and in [6] was inactive. Also, the result in assay [7], in [8], in assay [9], in assay [10], in assay [11] and in assay [12] was inactive.

For the compound `O=c1c(O)c(-c2cccc(Cl)c2F)oc2ccccc12`, on Neuromedin-U receptor 2 (read-out: EC50), the EC50 turned out to be 31.1 µM. Also, the result in assay [1], in [2], in assay [3], in assay [4], in assay [5] and in assay [6] was inactive. In addition, the result in assay [7], in assay [8], in assay [9], in [10], in assay [11] and in assay [12] was inactive.

On to `O=c1c(O)c(-c2ccc(O)c(O)c2)oc2ccccc12`, for which the EC50 result on Neuromedin-U receptor 2 (hek293) is on record as “Not Active”. The result in [1], in assay [2], in assay [3], in assay [4], in assay [5] and in assay [6] was inactive. The outcome in assay [7], in assay [8], in assay [9], in assay [10], in [11] and in assay [12] was inactive.

As for `COc1ccc(C2C=Cc3ccccc3O2)cc1O` (racemic), the EC50 result at Neuromedin-U receptor 2 (hek293) is “Not Active”. Also, the result in [1], in assay [2], in assay [3], in assay [4], in assay [5] and in [6] was inactive. The outcome in [7], in [8], in assay [9], in [10], in assay [11] and in assay [12] was inactive.
